Values after ≈ are worked out from the molar mass of the structure shown. Active and inactive are the calls of the source. No cut-off for these calls is given here.
Key:
[1] = test system: Candida albicans; experiment: Antifungal activity against Candida albicans assessed as reduction in fungal growth incubated for overnight by serial dilution assay; assay type: functional
In short: (§1)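 MIC50 determined against five fungi (C. albicans, M. hiemalis, R. glutinis, S. pombe, W. anomalus), with nystatin as positive control. Values given in µg/mL; "–" means no inhibition under test conditions.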

[2] = test system: Mucor hiemalis; experiment: Antifungal activity against Mucor hiemalis assessed as reduction in fungal growth incubated for overnight by serial dilution assay; assay type: functional; in short: as §1
[3] = test system: Rhodotorula glutinis; experiment: Antifungal activity against Rhodotorula glutinis assessed as reduction in fungal growth incubated for overnight by serial dilution assay; assay type: functional; in short: as §1
[4] = test system: Schizosaccharomyces pombe; experiment: Antifungal activity against Schizosaccharomyces pombe assessed as reduction in fungal growth incubated for overnight by serial dilution assay; assay type: functional; in short: as §1
[5] = test system: Wickerhamomyces anomalus; experiment: Antifungal activity against Wickerhamomyces anomalus assessed as reduction in fungal growth incubated for overnight by serial dilution assay; assay type: functional; in short: as §1
[6] = test system: Bacillus subtilis; experiment: Antibacterial activity against Bacillus subtilis assessed as reduction in microbial growth incubated for overnight by serial dilution assay; assay type: functional
In short: (§2)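 MIC50 determined against Gram-positive and Gram-negative bacteria. Positive controls: oxytetracycline for most bacteria, ciprobay for A. baumannii, gentamycin for Ps. aeruginosa. Values given in µg/mL; "–" means no inhibition under test conditions.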

[7] = test system: Chromobacterium violaceum; experiment: Antibacterial activity against Chromobacterium violaceum assessed as reduction in microbial growth incubated for overnight by serial dilution assay; assay type: functional; in short: as §2
[8] = test system: Escherichia coli; experiment: Antibacterial activity against Escherichia coli assessed as reduction in microbial growth incubated for overnight by serial dilution assay; assay type: functional; in short: as §2
[9] = test system: Pseudomonas aeruginosa; experiment: Antibacterial activity against Pseudomonas aeruginosa assessed as reduction in microbial growth incubated for overnight by serial dilution assay; assay type: functional, organism-based; in short: as §2
[10] = test system: Staphylococcus aureus; experiment: Antibacterial activity against Staphylococcus aureus assessed as reduction in microbial growth incubated for overnight by serial dilution assay; assay type: functional; in short: as §2
[11] = (§3) Cytotoxicity against human KB-3-1 cells assessed as reduction in cell viability after 5 days by MTT assay; assay type: toxicity, cell-based; conditions: human, KB-3-1 cells
In short: (§4)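 Cytotoxicity read by MTT method against mammalian cell lines (human endocervical adenocarcinoma KB 3.1, mouse fibroblast L929), with epothilone B as positive control. IC50 reported in µM.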

[12] = Cytotoxicity against mouse L929 cells assessed as reduction in cell viability after 5 days by MTT assay; assay type: toxicity, cell-based; in short: as §4
[13] = test system: Acinetobacter baumannii; experiment: Antibacterial activity against Acinetobacter baumannii assessed as reduction in microbial growth incubated for overnight by serial dilution assay
[14] = test system: KB 3-1; experiment: as §3; assay type: toxicity, cell-based; conditions: kb 3-1; in short: as §4

Row | Compound | MIC [1] [µg/mL] | MIC [2] [µg/mL] | MIC [3] [µg/mL] | MIC [4] [µg/mL] | MIC ([5]; Hansenula anomala) [µg/mL] | MIC [6] [µg/mL] | Activity [8] | Activity [9] | MIC [10] [µg/mL] | IC50 at 5 days [11] [µM] | IC50 at 5 days [12] [µM] | Activity [7] | further results
1 | NYSTATIN | 16.6 | 8.3 | 2.1 | 4.2 |  |  |  |  |  |  |  |  | MIC [5]: 8.3 µg/mL
2 | CN1C(=O)C23SSC4c5ccccc5O[C@]41C(=O)N2O[C@]1(C[C@H](O)C=CC1=O)[C@H]3O (stereo partly specified) | 66.6 (≈ 149 µM) | 8 (≈ 17.8 µM) | 33.3 (≈ 74.3 µM) | 66.6 (≈ 149 µM) | 33.3 (≈ 74.3 µM) | 16.6 | inactive | inactive | 8.3 | 49 | 42 |  | MIC [7]: 16.6 µg/mL
3 | O=C(O)c1cn(C2CC2)c2cc(N3CCNCC3)c(F)cc2c1=O [CIPROFLOXACIN] |  |  |  |  |  |  |  |  |  |  |  |  | MIC [13]: 0.53 µg/mL
4 | GENTAMICIN |  |  |  |  |  |  |  |  |  |  |  |  | MIC [9]: 0.42 µg/mL
5 | C/C(=C\c1csc(C)n1)[C@@H]1C[C@@H]2O[C@@H]2CCC[C@H](C)[C@H](O)[C@@H](C)C(=O)C(C)(C)[C@H](O)CC(=O)O1 |  |  |  |  |  |  |  |  |  | 4e-05 | 0.00052 |  | 
6 | CSC1c2ccccc2O[C@]12C(=O)N1O[C@]3(CCC=CC3=O)[C@@H](O)C1(SC)C(=O)N2C (stereo partly specified) |  |  |  |  |  | 66.6 | inactive | inactive | 66.6 | 15 | 5 | inactive | Activity [1]: inactive; Activity [2]: inactive; Activity [3]: inactive; Activity [4]: inactive; Activity [5]: inactive
7 | CN1C(=O)C23SSSC4c5ccccc5O[C@]41C(=O)N2O[C@]1(C[C@H](O)[C@H](O)CC1=O)[C@H]3O (stereo partly specified) | 66.6 (≈ 134 µM) | 66.6 (≈ 134 µM) | 66.6 (≈ 134 µM) | 66.6 (≈ 134 µM) | 33.3 (≈ 66.8 µM) | 66.6 | inactive | inactive |  |  | 50 | inactive | Activity [10]: inactive; IC50 [14]: Non-Toxic
8 | CN1C(=O)C23SSC4c5ccccc5O[C@]41C(=O)N2O[C@]1(C[C@H](O)[C@H](O)CC1=O)[C@H]3O (stereo partly specified) |  | 33.3 (≈ 71.4 µM) | 66.6 (≈ 143 µM) | 66.6 (≈ 143 µM) | 66.6 (≈ 143 µM) | 33.3 | inactive | inactive | 33.3 | 54 | 58 | inactive | Activity [1]: inactive
9 | CN(C)[C@@H]1C(O)=C(C(N)=O)C(=O)[C@@]2(O)C(O)=C3C(=O)c4c(O)cccc4[C@@](C)(O)[C@H]3[C@H](O)[C@@H]12 [OXYTETRACYCLINE] |  |  |  |  |  | 16.6 |  |  | 0.83 |  |  |  | MIC [7]: 0.83 µg/mL; MIC [8]: 3.3 µg/mL
